This is an account of results in ChEMBL document CHEMBL5096231, “Covalently Conjugated NOD2/TLR7 Agonists Are Potent and Versatile Immune Potentiators” (J Med Chem, 2022).

Calls of active or inactive are those of the source. No cut-off for these calls is given here.

In one data set the test system is RAW-Blue. Nature of the data set: Activation of NF-kappaB transcriptional activity in mouse RAW-Blue cells expressing NOD2 and TLR7 at 1 uM incubated for 18 hrs by quanti-blue/SEAP-based spectrophotometry analysis. Format: cell-based. As to conditions: filed as activator. Put shortly:
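RAW-Blue cells pretreated 1 h with NOD2 antagonist SG84 (5 μM), TLR7 antagonist M5049 (1 μM), both, or neither, then given compound or 0.1% DMSO vehicle; 18 h at 37 °C, 5% CO2 in growth medium without Normocin/Zeocin. Supernatant mixed with QUANTI-Blue for 2 h at 37 °C, SEAP read at 630 nm. Activity relative to vehicle; three independent experiments, mean ± SEM.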

Data set [1] deals with PBMC. Put plainly: Immunostimulatory activity in human PBMC cells assessed as increase in IL-8 production at 1 uM incubated for 18 hrs by flow cytometry analysis. It is filed as functional, cell-based. An outline of the steps:
(§1)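 PBMCs at 1 × 10^6 cells/mL treated with compound (1 μM), LPS (1 μg/mL) or 0.1% DMSO vehicle; cell-free supernatants collected after 18 h at 37 °C, 5% CO2. Cytokines quantified by human inflammatory cytokine bead array on flow cytometry with recombinant standard curves. Four independent experiments, mean ± SEM.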
A general note: In flow cytometry, cells or beads pass a laser one at a time.

For data set [2], the system named is PBMC. Nature of the data set: Immunostimulatory activity in human PBMC cells assessed as increase in IL-10 production at 1 uM incubated for 18 hrs by flow cytometry analysis. Format: functional, cell-based. Put shortly: as §1
In data set [3] the test system is PBMC. Put plainly: Immunostimulatory activity in human PBMC cells assessed as increase in IL12p70 production at 1 uM incubated for 18 hrs by flow cytometry analysis. Format: functional, cell-based. An outline of the steps: as §1
Another data set deals with MEC1. Put plainly: Cytotoxicity against human MEC1 cells cocultured with human PBMC cells assessed as inhibition of cell proliferation at 0.01 to 1 uM incubated with PBMC cells for 18 hrs followed by co-incubation with MEC-1 cells for 4 hrs by SYTOX blue staining based flow cytometric analysis. It is filed as functional. As to conditions: dose 0.01-1 µM. Put shortly:
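Human PBMCs (Ficoll-isolated, healthy donors) pretreated 18 h in duplicate with compound (1 nM–1 μM) or 0.1% DMSO. CFSE-labelled K562 or MEC1 target cells then added, effector:target 40:1, 4 h at 37 °C. Sytox blue staining, flow cytometry; CFSE+Sytox+ cells counted as dead. Expressed relative to vehicle; three independent experiments, mean ± SEM.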

Data set [4] can be described thus: Induction of mouse ovalbumin specific CD4+ T cell activation assessed as increase in CD25 expression at 1 uM preincubated for 18 hrs with mouse BDMC cells in presence of ovalbumin followed by washout and further coincubated with CD4+ T cells and measured after 72 hrs by flow cytometry analysis (reference value: 10.9%). Format: functional, CD4+ve Th. Put shortly: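 C57BL/6 BMDCs (GM-CSF 7 days, >90% CD11c+) pulsed 18 h with 1 μM compound, LPS 1 μg/mL or 0.1% DMSO plus OVA 50 μg/mL, washed. 1 × 10^4 BMDCs cocultured 72 h with 5 × 10^4 CFSE-labelled OT-II CD4+ or OT-I CD8+ T cells. Flow: live Thy1.2+ CD4+ or CD8+ cells scored as CD25+ CFSElow. Duplicates of two experiments.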

The test system of a further data set is CD4+ve Th. Put plainly: Induction of mouse ovalbumin specific CD4+ T cell activation assessed as increase in IL-17A expression at 1 uM preincubated for 18 hrs with mouse BDMC cells in presence of ovalbumin followed by washout and further coincubated with CD4+ T cells and measured after 72 hrs. Format: functional, cell-based. Put shortly: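 Supernatants taken after the 72 h coculture of washed BMDCs (18 h pretreatment with 1 μM compound, LPS 1 μg/mL or vehicle, plus OVA 50 μg/mL) with OT-II CD4+ or OT-I CD8+ T cells. Cytokines measured by mouse Th1/Th2/Th17 cytometric bead array. Duplicates of two independent experiments, mean ± SEM.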

In the next data set the test system is Mus musculus. Nature of the data set: Immuno-adjuvant activity in NIH/OlaHsd mouse assessed as increase in ovalbumin specific Th2 associated IgG1 production in sera at 50 ug, sc administered on day 0 and as booster dose on day 21 and 28 measured 7 days post last dose by ELISA. It is filed as functional, organism-based. The conditions noted are these: dose 50.0 µg, time 35.0 day. In general terms: ELISA stands for enzyme-linked immunosorbent assay.

The subject of data set [5] is PBMC. Put plainly: Upregulation of IFN-gamma gene transcription in human PBMC cells at 1 uM incubated for 18 hrs by KEGG analysis. Format: functional, cell-based. Put shortly:
(§2)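 PBMCs from three donors (2 × 10^6 cells/mL) exposed to 1 μM compound or 0.1% DMSO for 18 h at 37 °C. mRNA isolated, amplified, sequenced. DESeq2 differential expression, FDR <0.05 and fold change >2 or <0.5 versus vehicle; gene lists used for Metascape/KEGG enrichment.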

In data set [6] the test system is PBMC. Put plainly: Upregulation of IL12B gene transcription in human PBMC cells at 1 uM incubated for 18 hrs by KEGG analysis. It is filed as functional, cell-based. Put shortly: as §2
The test system of data set [7] is PBMC. Nature of the data set: Upregulation of Tbx21 gene transcription in human PBMC cells at 1 uM incubated for 18 hrs by KEGG analysis. Format: functional, cell-based. Put shortly: as §2
Data set [8] relates to PBMC. Put plainly: Upregulation of CXCL9 gene transcription in human PBMC cells at 1 uM incubated for 18 hrs by KEGG analysis. It is filed as functional, cell-based. Put shortly: as §2
The subject of data set [9] is PBMC. Nature of the data set: Upregulation of CXCL10 gene transcription in human PBMC cells at 1 uM incubated for 18 hrs by KEGG analysis. It is filed as functional, cell-based. Put shortly:
as §2

Data set [10] concerns PBMC. Put plainly: Upregulation of CXCL11 gene transcription in human PBMC cells at 1 uM incubated for 18 hrs by KEGG analysis. Format: functional, cell-based. An outline of the steps: as §2
Data set [11] deals with PBMC. Put plainly: Upregulation of IL-17A gene transcription in human PBMC cells at 1 uM incubated for 18 hrs by KEGG analysis. Format: functional, cell-based. An outline of the steps: as §2
For data set [12], the system named is PBMC. Put plainly: Upregulation of IL-17F gene transcription in human PBMC cells at 1 uM incubated for 18 hrs by KEGG analysis. It is filed as functional, cell-based. Put shortly: as §2
For data set [13], the system named is PBMC. Put plainly: Upregulation of IL-22 gene transcription in human PBMC cells at 1 uM incubated for 18 hrs by KEGG analysis. Format: functional, cell-based. An outline of the steps: as §2
A short description of data set [14]: Cytotoxicity against mouse RAW-Blue cells assessed as reduction in metabolic activity at 10 uM incubated for 18 hrs by MTS assay. Format: toxicity, cell-based. An outline of the steps:
(§3)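 Cells (HEK-Blue NOD2, RAW-Blue or freshly isolated human PBMCs) seeded in duplicate and exposed to 10 μM compound or 0.1% DMSO vehicle for 18 h at 37 °C, 5% CO2. Metabolic activity then measured by CellTiter 96 AQueous One (MTS) assay.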
On the technique in general: Tetrazolium assays rely on reduction of a dye to a coloured formazan, in cell work by metabolically active cells.

A short description of data set [15]: Cytotoxicity against human PBMC cells assessed as reduction in metabolic activity at 10 uM incubated for 18 hrs by MTS assay. It is filed as toxicity, cell-based. An outline of the steps:
as §3

In the case of `CCCCOc1nc(N)c2nc(O)n(Cc3ccc(C(=O)NCCOCCNC(=O)CC[C@@H](NC(=O)[C@@H](NC(=O)CNC(=O)/C=C/c4ccc(O)c(OC)c4)C(C)C)C(=O)OCC)cc3)c2n1`, the result in the data set on RAW-Blue, with PBMC [1], in the data set with PBMC [2], in the data set with PBMC [3], in the data set on MEC1 and with CD4+ve Th was Active. The outcome with Mus musculus, in the data set on PBMC [5], in the data set with PBMC [6], with PBMC [7], in the data set with PBMC [8] and in the data set with PBMC [9] was Active. Moreover, the result with PBMC [10], in the data set on PBMC [11], in the data set on PBMC [12] and in the data set on PBMC [13] was Active. Besides, the Activity is 28.9% in data set [4], “Non-Toxic” in data set [14] and “Non-Toxic” in data set [15].
